In ChEMBL document CHEMBL1156780, “6-(Het)aryl-7-deazapurine ribonucleosides as novel potent cytostatic agents” (J Med Chem, 2010):
pIC50: −log10 of the molar value.

Key:
CCRF-CEM [1] = experiment: Cell cycle arrest in human CCRF-CEM assessed as accumulation at S phase at 5 x GIC50 after 24 hrs by flow cytometry; format: functional
Outline: (§1)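 Subconfluent CCRF-CEM (5 × 10⁵ cells/mL, RPMI 1640 + 10% FCS, 37 °C CO₂) exposed 24 h at 1× or 5× GIC₅₀, vehicle controls alongside. Cells fixed overnight in 70% ethanol at -20 °C, hypotonic citrate wash, RNase 50 μg/mL, propidium iodide stain, 488 nm flow cytometry. Sub-G1 = particles with PI content below G0/G1 cells. Reported as % of total cells.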

DU-145 [2] = experiment: Cellular uptake ion human DU145 cells assessed as triphosphate level measured per million cells after 24 hrs
CCRF-CEM [3] = experiment: Cell cycle arrest in human CCRF-CEM assessed as accumulation at G1 phase at 1 x GIC50 after 24 hrs by flow cytometry; format: functional; outline: as §1
CCRF-CEM [4] = experiment: Inhibition of RNA synthesis in human CCRF-CEM assessed as assessed as BrdU incorporation at 1 x GIC50 after 24 by flow cytometry; format: functional; design: scale not given: the % may be the effect or the level left
Outline: (§2)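 CCRF-CEM culture as for cell cycle (24 h, 1× or 5× GIC₅₀). Cells pulsed 30 min with 1 mM bromouridine before harvest. Fixed in 1% paraformaldehyde/0.05% NP-40. Stained with anti-BrdU antibody cross-reacting with BrU, then FITC secondary, PI and RNase A. BrU+ cells quantified by 488 nm flow cytometry.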

CCRF-CEM [5] = experiment: Inhibition of DNA synthesis in human CCRF-CEM assessed as assessed as BrdU incorporation at 5 x GIC50 after 24 by flow cytometry; format: functional; design: scale not given: the % may be the effect or the level left
Outline: (§3)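 Culture as for cell cycle work (CCRF-CEM, 24 h, 1× or 5× GIC₅₀). Pulse with 10 μM BrdU for 30 min before harvest. Fixed in 70% ethanol, DNA denatured in 2 M HCl, neutralized with 0.1 M borax. Stained with anti-BrdU and FITC secondary, plus PI 0.1 mg/mL and RNase A. BrdU+ cells counted by flow cytometry.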

DU-145 [6] = experiment: Cellular uptake ion human DU145 cells measured per million cells after 24 hrs; format: functional
Outline: (§4)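 Du145 cells incubated with 10 μM compound for 6 or 24 h, PBS-washed, trypsinized, pelleted, spun through Nyosil M25 oil. Extracts analysed by LC/MS/MS for parent nucleoside, monophosphate and triphosphate. Standards and QC samples prepared in untreated-cell extracts. Expressed as pmol per million cells.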

CCRF-CEM [7] = experiment: Inhibition of RNA synthesis in human CCRF-CEM assessed as assessed as BrdU incorporation at 5 x GIC50 after 24 by flow cytometry; format: functional; design: scale not given: the % may be the effect or the level left; outline: as §2
DU-145 [8] = experiment: Cellular uptake ion human DU145 cells assessed as monophosphate level measured per million cells after 24 hrs; format: functional; outline: as §4
A549 = experiment: Cytostatic activity against human A549 cells after 5 days by SRB assay; format: functional; details: A549, 120 h
Outline: (§5)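 Cells seeded in RPMI (colon, breast, lung lines), MEM (Du145) or F12K (PC3) with 10% FBS, 37 °C overnight. Day-zero plates fixed with cold 10% TCA. Compounds added as 5-fold serial dilutions for 5 days. Fixed, stained with 0.057% SRB in 1% acetic acid, dye solubilized in 10 mM Tris pH 10.5, A500 read. Growth % corrected for day-0 OD; GIC₅₀ from sigmoidal fit.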

[9] = Cytostatic activity against human Hs578 cells after 5 days by SRB assay; format: functional; details: Hs578, 120 h; outline: as §5
CCRF-CEM [10] = experiment: Cell cycle arrest in human CCRF-CEM assessed as accumulation at G2/M phase at 5 x GIC50 after 24 hrs by flow cytometry; format: functional; outline: as §1
HCT-15 = experiment: Cytotoxicity against human HCT15 cells after 5 days by SRB assay; format: functional; details: HCT-15, 120 h; outline: as §5
CCRF-CEM [11] = experiment: Cell cycle arrest in human CCRF-CEM assessed as accumulation at S phase at 1 x GIC50 after 24 hrs by flow cytometry; format: functional; outline: as §1
NCI-H23 = experiment: Cytotoxicity against human NCI-H23 cells after 5 days by SRB assay; format: functional; details: NCI-H23, 120 h; outline: as §5
CCRF-CEM [12] = experiment: Cell cycle arrest in human CCRF-CEM assessed as accumulation at G2/M phase at 1 x GIC50 after 24 hrs by flow cytometry; format: functional; outline: as §1
CCRF-CEM [13] = experiment: Antimitotic activity in human CCRF-CEM cells assessed as decrease in mitotic histone H3 at 1 x GIC50; format: functional; design: scale not given: the % may be the effect or the level left
Outline: (§6)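 CCRF-CEM cells seeded subconfluent at 5 × 10⁵ cells/mL in RPMI 1640 with 10% FCS, 10 mM glutamine, penicillin/streptomycin, 37 °C humidified CO₂. Exposed 24 h at 1× or 5× GIC₅₀; vehicle controls harvested at 24 h. Ethanol-fixed cells labelled with anti-phospho-histone H3 Ser10 and mitotic cells counted by flow cytometry as % of total population.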

CCRF-CEM [14] = experiment: Cytotoxicity against human CCRF-CEM cells after 3 days by XTT assay; format: functional, cell-based; details: 72 h
Outline: (§7)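 Cell viability of CCRF-CEM, HL60 and HeLa cells measured by XTT assay after 72 h incubation with compounds. IC₅₀ taken as mean of 2–4 independent experiments.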

DU-145 [15] = experiment: Cellular uptake ion human DU145 cells assessed as monophosphate level measured per million cells after 6 hrs; format: functional; outline: as §4
CCRF-CEM [16] = experiment: Antimitotic activity in human CCRF-CEM cells assessed as decrease in mitotic histone H3 at 5 x GIC50; format: functional; design: scale not given: the % may be the effect or the level left; outline: as §6
[17] = Cytotoxicity against human HeLaS3 cells after 3 days by XTT assay; format: functional, cell-based; details: HeLa S3, 72 h
CCRF-CEM [18] = experiment: Cell cycle arrest in human CCRF-CEM assessed as accumulation at subG1 phase at 1 x GIC50 after 24 hrs by flow cytometry; format: functional; outline: as §1
BT-549 = experiment: Cytotoxicity against human BT549 cells after 5 days by SRB assay; format: functional; details: BT-549, 120 h; outline: as §5
PC-3 = experiment: Cytotoxicity against human PC3 cells after 5 days by SRB assay; format: functional; details: PC-3, 120 h; outline: as §5
CCRF-CEM [19] = experiment: Cell cycle arrest in human CCRF-CEM assessed as accumulation at G1 phase at 5 x GIC50 after 24 hrs by flow cytometry; format: functional; outline: as §1
CCRF-CEM [20] = experiment: Inhibition of DNA synthesis in human CCRF-CEM assessed as assessed as BrdU incorporation after 24 by flow cytometry; format: functional
DU-145 [21] = experiment: Cellular uptake ion human DU145 cells measured per million cells after 6 hrs; format: functional; outline: as §4
DU-145 [22] = experiment: Cytostatic activity against human DU145 cells after 5 days by SRB assay; format: functional; details: DU-145, 120 h; outline: as §5
HCT-116 = experiment: Cytostatic activity against human HCT116 cells after 5 days by SRB assay; format: functional; details: HCT-116, 120 h; outline: as §5
CCRF-CEM [23] = experiment: Inhibition of RNA synthesis in human CCRF-CEM assessed as assessed as BrdU incorporation after 24 by flow cytometry; format: functional
CCRF-CEM [24] = experiment: Inhibition of DNA synthesis in human CCRF-CEM assessed as assessed as BrdU incorporation at 1 x GIC50 after 24 by flow cytometry; format: functional; design: scale not given: the % may be the effect or the level left; outline: as §3
DU-145 [25] = experiment: Cellular uptake ion human DU145 cells assessed as triphosphate level measured per million cells after 6 hrs
HL-60 = experiment: Cytotoxicity against human HL60 cells after 3 days by XTT assay; format: functional, cell-based; details: HL-60, 72 h; outline: as §7
CCRF-CEM [26] = experiment: Cell cycle arrest in human CCRF-CEM assessed as accumulation at subG1 phase at 5 x GIC50 after 24 hrs by flow cytometry; format: functional; outline: as §1

## OC[C@H]1O[C@@H](n2ccc3c(-c4ccco4)ncnc32)[C@H](O)[C@@H]1O
CCRF-CEM [1]
  Activity: 44.6%
DU-145 [2]
  triphosphate (NTP) level: 109 pmol
CCRF-CEM [3]
  Activity: 44.9%
CCRF-CEM [4]
  Activity: 28.7%
CCRF-CEM [5]
  Activity: 31.3%
DU-145 [6]
  Activity: 207 pmol
CCRF-CEM [7]
  Activity: 4.7%
DU-145 [8]
  Activity: 6842 pmol
A549
  GI50: 88 nM
[9]
  GI50: 49 nM
CCRF-CEM [10]
  Activity: 6.8%
HCT-15
  GI50: 20 nM
CCRF-CEM [11]
  Activity: 42.2%
NCI-H23
  GI50: 130 nM
CCRF-CEM [12]
  Activity: 12.9%
CCRF-CEM [13]
  Activity: 1.21%
CCRF-CEM [14]
  pIC50: 6.51
DU-145 [15]
  Activity: 4124 pmol
CCRF-CEM [16]
  Activity: 0.48%
[17]
  pIC50: 6.11
CCRF-CEM [18]
  Activity: 16.5%
BT-549
  GI50: 12 nM
PC-3
  GI50: 14 nM
CCRF-CEM [19]
  Activity: 46.7%
CCRF-CEM [20]
  inhibition (INH): 31.33%
DU-145 [21]
  Activity: 950 pmol
DU-145 [22]
  GI50: 7 nM
HCT-116
  GI50: 78 nM
CCRF-CEM [23]
  inhibition (INH): 4.7%
CCRF-CEM [24]
  Activity: 54.3%
DU-145 [25]
  triphosphate (NTP) level: 88.4 pmol
HL-60
  pIC50: 6.09
CCRF-CEM [26]
  Activity: 60.2%
